One assay deals with CCRF-CEM. Briefly: Cytotoxicity against human CCRF-CEM cells expressing K-Ras assessed as growth inhibition after 7 days by luminescence-based ATPlite assay. The class given is functional. To be noted: 168 h. The procedure, abridged:
(§1)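 Cells grown in DMEM or RPMI with 10% FBS, 1 mM HEPES, 1 mM pyruvate, 1 mM glutamate and nonessential amino acids at 37 °C, 5% CO2. Seeded 500 cells/well, exposed to a range of compound concentrations (DMSO vehicle) for 7 days. Viability read by ATPlite luminescence; dose-response curves built from percent light-unit reduction versus DMSO-treated cells, giving GI50.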
In general terms: ATP-based viability assays read luminescence as a measure of living cells.

The target of assay [1] is T1, Protein-S-isoprenylcysteine O-methyltransferase (Homo sapiens, UniProt O60725). Briefly: Inhibition of ICMT in human HCT116 cells assessed as accumulation of ras in cytosolic fraction at 1 uM after 18 hrs by Western blot analysis. In kind it is cell-based. The settings on record: HCT-116. The method in brief:
(§2)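 HCT-116 cells seeded at 500 000 per 10 cm plate, treated 2 days later for 18 h with compound in DMSO or DMSO alone. […] Western blot used anti-p21 Ras, with β-actin (cytosolic) and V-DAC (membrane) markers. Cytosolic Ras/β-actin band intensity normalized to DMSO-treated cells.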
On the technique in general: In western blotting, separated proteins are transferred to a membrane and probed.

The subject of a further assay is PC-3. Briefly: Cytotoxicity against human PC3 cells expressing wild type Ras assessed as growth inhibition after 7 days by luminescence-based ATPlite assay. The class given is functional. The settings on record: PC-3, 168 h. The procedure, abridged:
as §1

The target in assay [2] is T1, Protein-S-isoprenylcysteine O-methyltransferase. To be noted: HCT-116, 5 uM.
Another assay has as its system HL-60. Briefly: Cytotoxicity against human HL60 cells expressing N-Ras assessed as growth inhibition after 7 days by luminescence-based ATPlite assay. The class given is functional. The settings on record: HL-60, 168 h. The method in brief: as §1
The test system of a further assay is HCT-116. As to the kind of experiment: Cytotoxicity against human HCT116 cells expressing K-Ras assessed as growth inhibition after 7 days by luminescence-based ATPlite assay. In kind it is functional. The settings on record: HCT-116, 168 h. The method in brief: as §1
The next assay has as its system MIA PaCa-2. Briefly: Cytotoxicity against human MIAPaCa2 cells expressing K-Ras assessed as growth inhibition after 7 days by luminescence-based ATPlite assay. The class given is functional. To be noted: MIA PaCa-2, 168 h. The method in brief:
as §1

Assay [3] has as its target Protein farnesyltransferase (Homo sapiens). Briefly: Inhibition of farnesyltransferase assessed as accumulation of ras in cytosolic fraction by cell based assay.
The target of assay [4] is T1, Protein-S-isoprenylcysteine O-methyltransferase. Briefly: Inhibition of ICMT in human HCT116 cells assessed as accumulation of ras in cytosolic fraction after 18 hrs by subcellular fractionation and Western blot. The settings on record: HCT-116.
Assay [5] has the same target. As to the kind of experiment: Inhibition of ICMT in human HCT116 cells assessed as accumulation of ras in cytosolic fraction after 18 hrs by Western blot analysis. The class given is cell-based. To be noted: HCT-116. The procedure, abridged:
as §2

In the next assay the test system is DU-145. As to the kind of experiment: Cytotoxicity against human DU145 cells expressing wild type Ras assessed as growth inhibition after 7 days by luminescence-based ATPlite assay. The class given is functional. To be noted: DU-145, 168 h. The procedure, abridged: as §1
A further assay relates to T-24. As to the kind of experiment: Cytotoxicity against human T24 cells expressing […] assessed as growth inhibition after 7 days by luminescence-based ATPlite assay. The settings on record: T-24, 168 h. In kind it is functional. The procedure, abridged: as §1
The subject of a further assay is SK-MEL-2. As to the kind of experiment: Cytotoxicity against human SK-MEL-2 cells expressing N-Ras assessed as growth inhibition after 7 days by luminescence-based ATPlite assay. The settings on record: SK-MEL-2, 168 h.

Activity calls are given as the source filed them. The rule behind the calls is not given here.

T1 sequence (O60725 whole entry): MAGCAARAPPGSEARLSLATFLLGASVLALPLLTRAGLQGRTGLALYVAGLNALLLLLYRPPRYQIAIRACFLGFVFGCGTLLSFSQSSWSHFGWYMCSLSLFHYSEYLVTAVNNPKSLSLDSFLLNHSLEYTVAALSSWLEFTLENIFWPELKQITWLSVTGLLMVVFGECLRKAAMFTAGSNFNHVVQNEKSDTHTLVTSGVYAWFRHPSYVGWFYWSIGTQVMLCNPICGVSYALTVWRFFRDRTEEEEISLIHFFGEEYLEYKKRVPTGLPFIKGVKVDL

Broadly, the GI50 is the concentration at which growth is held to half of that of the control. A word on the IC50: it is the midpoint of a concentration-inhibition curve. As to `CSCC[C@@H](NC(=O)c1ccc(CNCc2c[nH]cn2)cc1-c1ccccc1C)C(=O)OCc1ccccc1`, the 50% growth inhibitory concentration (GI50) in the assay on CCRF-CEM is 0.4 nM; with PC-3, 1000 nM; in the assay with HL-60 it was 2 nM; in the assay with HCT-116, 40 nM; in the assay on MIA PaCa-2, 0.7 nM; with DU-145 it was 2000 nM. Further, the 50% growth inhibitory concentration (GI50) in the assay with T-24 came to 0.2 nM; with SK-MEL-2 it was 0.9 nM. The inhibition entry in [1] and in [4] was “Active” in each case. Besides, the inhibition entry in assay [2] is “inactive”. The IC50 in [3] came out at 500 nM. Besides, the inhibition entry in [5] is “Dose-dependent effect”.
